# Assay results pooled from the literature.
# Protocols differ between the studies behind these lines.
# Target: Serine/threonine-protein kinase 16 (STK16, Homo sapiens, UniProt O75716)
Compound,effect on,action,technique,concentration,quantity,value
Cc1sc(C(=O)NC2COC2)cc1-n1cc(NC(=O)Nc2c(F)cccc2Cl)cn1,enzyme activity,inhibitor,,10 µM,remaining activity,94.4%
CN([C@@H]1CCc2c(CC(=O)O)c3cc(S(C)(=O)=O)ccc3n2C1)S(=O)(=O)c1ccc(F)cc1,cell-free assay,,competition with immobilised ligand,1 µM,remaining binding,95%
O=C(Nc1cnn(-c2csc(C(=O)NC3COC3)c2)c1)Nc1ccccc1Cl,enzyme activity,inhibitor,,5 µM,remaining activity,98.6%
O=C(NCc1ncc(C(F)(F)F)cc1Cl)c1ccc2c(c1)C1(CCS(=O)(=O)CC1)[C@@H](C1CC1)N2S(=O)(=O)c1ccc(F)cc1,cell-free assay,,competition with immobilised ligand,1 µM,remaining binding,99%
Cn1cncc1C1=CN(c2ncnc3[nH]cnc23)CCS1,enzyme activity,inhibitor,radiometric,2 µM,inhibition,49.5%
c1ccc(N2CCN(Cc3nc4ccccc4[nH]3)CC2)nc1,binding,,competition with immobilised ligand,1 µM,remaining binding,87%
CC(C)(O)[C@H]1CC[C@H](Nc2ccc3ncc(-c4cccc(C(F)(F)F)c4)n3n2)CC1,enzyme activity,inhibitor,,1 µM,remaining activity,78.7%
COc1cc(/C=C/C(=O)CC(=O)/C=C/c2ccc(O)c(OC)c2)ccc1O,enzyme activity,inhibitor,,1 µM,activity vs control,91%
Cc1ccc(C(=O)Nc2ccc(CN3CCN(C)CC3)c(C(F)(F)F)c2)cc1C#Cc1cnc2cccnn12,enzyme activity,inhibitor,,23.5 nM,remaining activity,94%
COc1cc(-c2cc(-c3ccc(N4CCNCC4)cc3)cnc2C)cc(OC)c1OC,enzyme activity,inhibitor,,0.1 µM,inhibition,4%
Cn1cnc(Br)c1C1=CN(c2ncnc3[nH]cnc23)CCS1,enzyme activity,inhibitor,radiometric,2 µM,inhibition,67.8%
C#Cc1cccc(Nc2ncnc3cc(OCCOC)c(OCCOC)cc23)c1,cell-free assay,,,0.5 µM,remaining signal,98%
COc1cc(Nc2cnc(C#N)c(O[C@H](C)CN(C)C)n2)ncc1-c1cnn(C)c1,enzyme activity,inhibitor,radiometric,10 µM,remaining activity,91%
CNC(=O)c1cc(Oc2ccc(NC(=O)Nc3ccc(Cl)c(C(F)(F)F)c3)cc2)ccn1,cell-free assay,,,0.5 µM,remaining signal,105%
COc1cc(Cl)c(C(=O)N[C@@H](CN[C@H]2CC[C@@H](N)CC2)Cc2ccc(C#N)cc2)cc1-c1ccc(CN[C@H](C)c2ccc(C)cc2)o1,enzyme activity,inhibitor,,1 µM,remaining activity,95%
CCS(=O)(=O)c1cc2cc(C[C@@](O)(CC(C)(C)c3ccc(F)cc3C(N)=O)C(F)(F)F)[nH]c2cn1,cell-free assay,,competition with immobilised ligand,1 µM,remaining binding,91%
FC(F)(F)Oc1cccc(-c2cnc3ccc(-c4ccncc4)nn23)c1,enzyme activity,inhibitor,radiometric,5 µM,activity vs control,118%
Nc1cnc(N2CCc3cc(S(=O)(=O)Nc4c(F)cc(Cl)cc4F)cc(N4CCCC4=O)c32)nc1,cell-free assay,,competition with immobilised ligand,1 µM,remaining binding,100%
O=C1NC(=O)c2cc(Nc3ccc(F)cc3)c(Nc3ccc(F)cc3)cc21,cell-free assay,,,0.5 µM,remaining signal,85.8%
